In ChEMBL document CHEMBL4251576, “Synthesis and biological evaluation of curcumin inspired imidazo[1,2-a]pyridine analogues as tubulin polymerization inhibitors” (Eur J Med Chem, 2018):
Counter-ions that a name gives are not always drawn.

What was measured:
DU-145 [1] = test: Cytotoxicity against human DU145 cells assessed as inhibition of cell viability after 48 hrs by MTT assay; format: functional, cell-based; details: DU-145, 48 h
Method in brief: (§1)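 Cells were seeded at 2.5‒5 x 10^3 per well in DMEM or RPMI with 10% FBS and grown 24 h at 37 °C under CO2. Compounds diluted in medium were added alongside vehicle control for 48 h. MTT (0.5 mg/mL) was added for 4 h, formazan dissolved in DMSO and absorbance read at 570 nm. IC50 is the concentration giving 50% loss of viability; mean ± SD of three experiments, each in triplicate.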

NCI-H460 [2] = test: Cytotoxicity against human NCI-H460 cells assessed as inhibition of cell viability after 48 hrs by MTT assay; format: functional, cell-based; details: NCI-H460, 48 h; method in brief: as §1
HeLa = test: Cytotoxicity against human HeLa cells assessed as inhibition of cell viability after 48 hrs by MTT assay; format: functional, cell-based; method in brief: as §1
4T1 = test: Cytotoxicity against mouse 4T1 cells assessed as inhibition of cell viability after 48 hrs by MTT assay; format: functional, cell-based; details: 4T1, 48 h; method in brief: as §1
PC-3 [3] = test: Cytotoxicity against human PC3 cells assessed as inhibition of cell viability after 48 hrs by MTT assay; format: functional, cell-based; details: PC-3, 48 h; method in brief: as §1
HGC-27 = test: Cytotoxicity against human HGC27 cells assessed as inhibition of cell viability after 48 hrs by MTT assay; format: functional, cell-based; details: HGC-27, 48 h; method in brief: as §1
PC-3 [4] = test: Potency index, ratio of curcumin IC50 to test compound IC50 for human PC3 cells; format: functional
NCI-H460 [5] = test: Potency index, ratio of curcumin IC50 to test compound IC50 for human NCI-H460 cells; format: functional
DU-145 [6] = test: Potency index, ratio of curcumin IC50 to test compound IC50 for human DU145 cells; format: functional

Row | Compound | IC50 (DU-145 [1]) [µM] | IC50 (NCI-H460 [2]) [µM] | IC50 (HeLa) [µM] | IC50 (4T1) [µM] | IC50 (PC-3 [3]) [µM] | IC50 (HGC-27) [µM] | Ratio IC50 (PC-3 [4]) | Ratio IC50 (NCI-H460 [5]) | Ratio IC50 (DU-145 [6])
1 | COc1ccc(-c2c(/C=C/C(=O)/C=C/c3cc(OC)ccc3OC)nc3ccccn23)cc1 | > 10 | > 10 | > 10 | > 10 | > 10 | > 10 | – | – | –
2 | COc1ccc(/C=C/C(=O)/C=C/c2nc3ccccn3c2-c2ccccc2)cc1OC | > 10 | > 10 | > 10 | > 10 | > 10 | > 10 | – | – | –
3 | CC[C@]1(O)C[C@H]2CN(CCc3c([nH]c4ccccc34)[C@@](C(=O)OC)(c3cc4c(cc3OC)N(C=O)[C@H]3[C@@](O)(C(=O)OC)[C@H](OC(C)=O)[C@]5(CC)C=CCN6CC[C@]43[C@@H]65)C2)C1 [VINCRISTINE SULFATE] | 71.8 | – | – | – | – | – | – | – | –
4 | COc1cccc(-c2c(/C=C/C(=O)/C=C/c3cc(OC)ccc3OC)nc3ccccn23)c1 | > 10 | > 10 | > 10 | > 10 | > 10 | > 10 | – | – | –
5 | COc1ccc(/C=C/C(=O)/C=C/c2nc3ccccn3c2-c2ccc(F)c(F)c2)c(OC)c1 | 8.46 | 9.53 | 8.41 | 9.72 | 8.94 | 10.3 | 2.1 | 1.8 | 3.9
6 | COc1cc(OC)c(/C=C/C(=O)/C=C/c2nc3ccccn3c2-c2ccccc2)c(OC)c1 | > 10 | > 10 | > 10 | > 10 | > 10 | > 10 | – | – | –
7 | COc1cccc(-c2c(/C=C/C(=O)/C=C/c3ccc(OC)c(OC)c3)nc3ccccn23)c1 | > 10 | > 10 | > 10 | > 10 | > 10 | > 10 | – | – | –
8 | COc1ccc(/C=C/C(=O)/C=C/c2nc3ccccn3c2-c2ccc(F)c(F)c2)cc1 | > 10 | > 10 | > 10 | > 10 | > 10 | > 10 | – | – | –
9 | COc1cc(OC)c(OC)cc1/C=C/C(=O)/C=C/c1nc2ccccn2c1-c1ccccc1 | 3.71 | 2.84 | 1.67 | 1.68 | 2.75 | 5.38 | 6.8 | 6 | 8.9
10 | COc1ccc(-c2c(/C=C/C(=O)/C=C/c3ccc(OC)cc3OC)nc3ccccn23)cc1 | > 10 | > 10 | > 10 | > 10 | > 10 | > 10 | – | – | –
11 | COc1ccc(/C=C/C(=O)/C=C/c2nc3ccccn3c2-c2ccccc2)c(OC)c1 | > 10 | > 10 | > 10 | > 10 | > 10 | > 10 | – | – | –
12 | COc1cc(/C=C/C(=O)CC(=O)/C=C/c2ccc(O)c(OC)c2)ccc1O [CURCUMIN] | – | – | – | – | 18.7 | – | – | – | –
13 | COc1ccc(/C=C/C(=O)/C=C/c2nc3ccccn3c2-c2ccc(OC)cc2)cc1 | > 10 | > 10 | > 10 | > 10 | > 10 | > 10 | – | – | –
14 | COc1ccc(/C=C/C(=O)/C=C/c2nc3ccccn3c2-c2cccc(OC)c2)cc1 | > 10 | > 10 | > 10 | > 10 | > 10 | > 10 | – | – | –
15 | COc1ccc(/C=C/C(=O)/C=C/c2nc3ccccn3c2-c2ccccc2)cc1 | > 10 | > 10 | > 10 | > 10 | > 10 | > 10 | – | – | –
16 | COc1ccc(OC)c(/C=C/C(=O)/C=C/c2nc3ccccn3c2-c2ccccc2)c1 | 3.38 | 4.01 | 5.51 | 3.38 | 3.03 | 7.08 | 6.1 | 4.3 | 9.8
17 | COc1ccc(-c2c(/C=C/C(=O)/C=C/c3ccc(OC)c(OC)c3)nc3ccccn23)cc1 | 4 | 4.28 | 6.66 | 5.61 | 3.64 | 7.84 | 5.1 | 4 | 8.3
18 | COc1ccc(/C=C/C(=O)/C=C/c2nc3ccccn3c2-c2ccc(F)c(F)c2)cc1OC | 4.87 | 3.01 | 5.58 | 3.45 | 5.43 | 3.38 | 3.4 | 5.7 | 6.8
19 | COc1ccc(-c2c(/C=C/C(=O)/C=C/c3cc(OC)c(OC)cc3OC)nc3ccccn23)cc1 | 5.63 | 5.52 | 9.41 | 4.69 | 7.24 | 8.77 | 2.6 | 3.1 | 5.9
20 | COc1cccc(-c2c(/C=C/C(=O)/C=C/c3ccc(OC)cc3OC)nc3ccccn23)c1 | > 10 | > 10 | > 10 | > 10 | > 10 | > 10 | – | – | –
21 | COc1ccc(OC)c(/C=C/C(=O)/C=C/c2nc3ccccn3c2-c2ccc(F)c(F)c2)c1 | 4.19 | 3.11 | 4.93 | 3.27 | 2.84 | 6.35 | 6.6 | 5.5 | 7.9
